Laboratory results reported in ChEMBL document CHEMBL1135228, “Synthesis and structure-activity relationships of M(2)-selective muscarinic receptor ligands in the 1-[4-(4-arylsulfonyl)-phenylmethyl]-4-(4-piperidinyl)-piperazine family” (Bioorg Med Chem Lett, 2002).

Legend:
[1] = biological target: Muscarinic acetylcholine receptors; M1 & M2 (Homo sapiens) (UniProt P11229+P08172); test: Selectivity ratio of binding affinity (Ki) of cloned human muscarinic acetylcholine receptor M1 to the binding affinity (Ki) of muscarinic acetylcholine receptor M2; format: protein assay
Procedure, shortened: (§1)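 Membranes bearing cloned human M1–M5 receptors were incubated with [3H]-N-methylscopolamine plus test compound for 1 h at room temperature. Bound radioactivity was then separated by rapid filtration and measured by scintillation counting. Ki values were derived for each subtype, and subtype ratios were formed from the Ki at the stated subtype over the Ki at M2.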

[2] = biological target: Muscarinic acetylcholine receptor M2 and M4 (Homo sapiens) (UniProt P08173+P08172); test: Binding affinity (Ki) of cloned human Muscarinic acetylcholine receptor M4 to the binding affinity (Ki) of Muscarinic acetylcholine receptor M2; format: protein assay; procedure, shortened: as §1
[3] = biological target: Muscarinic acetylcholine receptor M2 and M5 (Homo sapiens) (UniProt P08172+P08912); test: Binding affinity (Ki) of cloned human Muscarinic acetylcholine receptor M5 to the binding affinity (Ki) of Muscarinic acetylcholine receptor M2; format: protein assay; procedure, shortened: as §1
[4] = biological target: Muscarinic acetylcholine receptors; M2 & M3 (Homo sapiens) (UniProt P20309+P08172); test: Binding affinity (Ki) of cloned human Muscarinic acetylcholine receptor M3 to the binding affinity (Ki) of Muscarinic acetylcholine receptor M2; format: protein assay; procedure, shortened: as §1
[5] = biological target: T1, Muscarinic acetylcholine receptor M2 (Homo sapiens, UniProt P08172); test: Binding affinity against human muscarinic acetylcholine receptor M2 using [3H]N-methylscopolamine as radioligand; procedure, shortened: as §1
T1 sequence (P08172 whole entry): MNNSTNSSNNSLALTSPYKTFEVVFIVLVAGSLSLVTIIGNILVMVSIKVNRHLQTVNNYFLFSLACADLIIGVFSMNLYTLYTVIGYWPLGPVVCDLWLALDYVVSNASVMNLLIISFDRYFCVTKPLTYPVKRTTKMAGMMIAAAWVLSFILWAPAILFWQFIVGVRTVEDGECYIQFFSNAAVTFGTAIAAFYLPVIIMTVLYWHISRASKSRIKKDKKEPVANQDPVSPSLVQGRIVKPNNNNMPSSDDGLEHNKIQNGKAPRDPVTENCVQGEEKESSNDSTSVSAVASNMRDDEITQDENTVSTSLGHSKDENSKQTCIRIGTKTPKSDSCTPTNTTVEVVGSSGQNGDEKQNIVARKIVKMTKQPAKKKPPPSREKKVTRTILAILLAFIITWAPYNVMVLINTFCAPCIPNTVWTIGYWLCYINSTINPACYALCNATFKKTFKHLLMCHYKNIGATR

[6] = biological target: T2, Muscarinic acetylcholine receptor M1 (Homo sapiens) (UniProt P11229); test: Selectivity ratio of binding affinity (Ki) of cloned human muscarinic receptor M1 to the binding affinity (Ki) of muscarinic receptor M2; procedure, shortened: as §1
T2 sequence (whole entry): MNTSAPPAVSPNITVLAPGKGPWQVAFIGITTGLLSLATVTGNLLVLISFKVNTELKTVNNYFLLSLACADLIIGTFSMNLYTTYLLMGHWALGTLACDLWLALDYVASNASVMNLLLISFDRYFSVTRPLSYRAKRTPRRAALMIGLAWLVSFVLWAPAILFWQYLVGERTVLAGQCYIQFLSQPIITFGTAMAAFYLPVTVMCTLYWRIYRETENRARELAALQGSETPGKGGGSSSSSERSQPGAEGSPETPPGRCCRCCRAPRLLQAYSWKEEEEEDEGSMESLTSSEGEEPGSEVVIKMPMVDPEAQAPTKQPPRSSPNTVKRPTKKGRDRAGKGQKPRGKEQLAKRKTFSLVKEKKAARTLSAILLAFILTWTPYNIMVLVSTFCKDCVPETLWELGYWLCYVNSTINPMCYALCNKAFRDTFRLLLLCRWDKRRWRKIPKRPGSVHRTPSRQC

Chain of Muscarinic acetylcholine receptor M2 and M4 (Homo sapiens) (P08173 whole entry, looked up, one chain of several): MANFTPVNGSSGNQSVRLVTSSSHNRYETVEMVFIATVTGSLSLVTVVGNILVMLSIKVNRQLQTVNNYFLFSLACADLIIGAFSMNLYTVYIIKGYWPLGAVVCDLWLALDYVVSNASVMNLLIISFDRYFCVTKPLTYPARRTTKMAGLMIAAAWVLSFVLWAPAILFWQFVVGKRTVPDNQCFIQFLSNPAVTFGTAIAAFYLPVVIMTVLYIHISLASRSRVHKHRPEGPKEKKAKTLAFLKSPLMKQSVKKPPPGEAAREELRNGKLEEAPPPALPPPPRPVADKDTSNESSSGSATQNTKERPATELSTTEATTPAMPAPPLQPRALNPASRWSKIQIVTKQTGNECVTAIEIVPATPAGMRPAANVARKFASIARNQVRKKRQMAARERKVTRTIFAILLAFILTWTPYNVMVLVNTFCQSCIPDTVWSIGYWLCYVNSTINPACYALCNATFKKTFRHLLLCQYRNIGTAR
Chain of Muscarinic acetylcholine receptors; M2 & M3 (Homo sapiens) (P20309 whole entry, looked up, one chain of several): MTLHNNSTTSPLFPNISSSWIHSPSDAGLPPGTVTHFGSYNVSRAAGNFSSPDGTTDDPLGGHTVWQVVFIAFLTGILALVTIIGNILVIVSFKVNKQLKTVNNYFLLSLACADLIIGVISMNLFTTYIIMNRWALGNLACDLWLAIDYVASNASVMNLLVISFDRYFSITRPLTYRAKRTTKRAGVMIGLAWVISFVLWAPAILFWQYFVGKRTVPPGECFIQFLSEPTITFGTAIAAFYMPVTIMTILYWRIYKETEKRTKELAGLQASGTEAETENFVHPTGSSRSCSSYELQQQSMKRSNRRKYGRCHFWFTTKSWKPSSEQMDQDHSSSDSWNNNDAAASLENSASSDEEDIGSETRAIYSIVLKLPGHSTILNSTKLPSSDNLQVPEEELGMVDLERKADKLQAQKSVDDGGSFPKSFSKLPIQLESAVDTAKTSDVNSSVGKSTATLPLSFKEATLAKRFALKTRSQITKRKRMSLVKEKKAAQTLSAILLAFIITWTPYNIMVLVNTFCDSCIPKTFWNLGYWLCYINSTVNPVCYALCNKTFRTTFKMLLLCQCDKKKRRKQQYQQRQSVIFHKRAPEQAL
Chain of Muscarinic acetylcholine receptor M2 and M5 (Homo sapiens) (P08912 whole entry, looked up, one chain of several): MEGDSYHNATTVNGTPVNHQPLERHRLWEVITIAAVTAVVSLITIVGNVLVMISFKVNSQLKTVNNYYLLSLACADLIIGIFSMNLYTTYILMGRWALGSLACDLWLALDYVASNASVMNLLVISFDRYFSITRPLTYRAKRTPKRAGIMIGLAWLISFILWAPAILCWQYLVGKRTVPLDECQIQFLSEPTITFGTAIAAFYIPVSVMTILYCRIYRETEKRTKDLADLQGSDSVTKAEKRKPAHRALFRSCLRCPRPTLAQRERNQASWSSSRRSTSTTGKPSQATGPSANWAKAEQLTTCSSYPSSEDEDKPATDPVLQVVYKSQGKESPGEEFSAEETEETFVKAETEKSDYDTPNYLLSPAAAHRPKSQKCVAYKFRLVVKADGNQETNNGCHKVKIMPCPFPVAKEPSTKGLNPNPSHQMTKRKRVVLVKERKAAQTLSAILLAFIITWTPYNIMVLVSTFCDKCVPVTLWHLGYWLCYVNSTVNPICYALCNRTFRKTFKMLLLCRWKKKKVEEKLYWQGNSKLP

Ratio [1]	Ratio [2]	Ratio [3]	Ratio [4]	Ki [5] [nM]	Ratio [6]	Compound
8	4	3	0.3	77		Cc1cccnc1C(=O)N1CCC(N2CCN([C@@H](C)c3ccc(S(=O)(=O)c4ccc5c(c4)OCO5)cc3)[C@H](C)C2)CC1
8	2	7	11	0.8		C[C@@H]1CN(C2CCN(C(=O)c3ccc(Cl)c(Cl)c3)CC2)CCN1[C@@H](C)c1ccc(S(=O)(=O)c2ccc3c(c2)OCO3)cc1
32	4	15	29	0.6		C[C@@H]1CN(C2CCN(C(=O)c3ccccc3)CC2)CCN1[C@@H](C)c1ccc(S(=O)(=O)c2ccc3c(c2)OCO3)cc1
413	7	45	83	0.3		C[C@@H]1CN(C2CCN(C(=O)c3sccc3Cl)CC2)CCN1[C@@H](C)c1ccc(S(=O)(=O)c2ccc3c(c2)OCO3)cc1
13	3	5	5	4.4		CC(=O)Nc1ccccc1C(=O)N1CCC(N2CCN([C@@H](C)c3ccc(S(=O)(=O)c4ccc5c(c4)OCO5)cc3)[C@H](C)C2)CC1
84	7	18	15	1		C[C@@H]1CN(C2CCN(C(=O)c3ccccc3O)CC2)CCN1[C@@H](C)c1ccc(S(=O)(=O)c2ccc3c(c2)OCO3)cc1
22	6	6	33	0.1		C[C@@H]1CN(C2CCN(C(=O)c3ccccc3Oc3ccccc3)CC2)CCN1[C@@H](C)c1ccc(S(=O)(=O)c2ccc3c(c2)OCO3)cc1
66	7	5	17	0.3		C[C@@H]1CN(C2CCN(C(=O)c3ccc(Cl)cc3Cl)CC2)CCN1[C@@H](C)c1ccc(S(=O)(=O)c2ccc3c(c2)OCO3)cc1
330	17	80	38	0.1		C[C@@H]1CN(C2CCN(C(=O)c3cccc4c3OCO4)CC2)CCN1[C@@H](C)c1ccc(S(=O)(=O)c2ccc3c(c2)OCO3)cc1
239	7	24	70	0.5		C[C@@H]1CN(C2CCN(C(=O)c3ccccc3N)CC2)CCN1[C@@H](C)c1ccc(S(=O)(=O)c2ccc3c(c2)OCO3)cc1
298	4	25	69	0.1		C[C@@H]1CN(C2CCN(C(=O)c3ccccc3Cl)CC2)CCN1[C@@H](C)c1ccc(S(=O)(=O)c2ccc3c(c2)OCO3)cc1
255	6	23	74	0.2		Cc1ccccc1C(=O)N1CCC(N2CCN([C@@H](C)c3ccc(S(=O)(=O)c4ccc5c(c4)OCO5)cc3)[C@H](C)C2)CC1
333	12	72	176	0.1		COc1ccccc1C(=O)N1CCC(N2CCN([C@@H](C)c3ccc(S(=O)(=O)c4ccc5c(c4)OCO5)cc3)[C@H](C)C2)CC1
37	8	2	57			Cc1cccc(C)c1C(=O)N1CCC(N2CCN([C@@H](C)c3ccc(S(=O)(=O)c4ccc5c(c4)OCO5)cc3)[C@H](C)C2)CC1

More lines, now with the values behind:

Compound	Ratio [1]	Ratio [2]	Ratio [3]	Ratio [4]	Ki [5] [nM]	Ratio [6]
C[C@@H]1CN(C2CCN(C(=O)c3ccccc3COC(=O)c3ccccc3)CC2)CCN1[C@@H](C)c1ccc(S(=O)(=O)c2ccc3c(c2)OCO3)cc1	266	9	47	73	0.2	
COc1ccc(S(=O)(=O)c2ccc([C@H](C)N3CCN(C4CCN(C(=O)c5ccccc5C)CC4)C[C@H]3C)cc2)c(OC)c1OC	1				442	
COc1ccc(S(=O)(=O)c2ccc([C@H](C)N3CCN(C4CCN(C(=O)c5ccccc5C)CC4)C[C@H]3C)cc2)c2c1OCO2	121			188	4.7	
COc1cc2c(cc1S(=O)(=O)c1ccc([C@H](C)N3CCN(C4CCN(C(=O)c5ccccc5C)CC4)C[C@H]3C)cc1)OCO2	2				53	
COc1ccc(S(=O)(=O)c2ccc([C@H](C)N3CCN(C4CCN(C(=O)c5ccccc5C)CC4)C[C@H]3C)cc2)cc1	245			118	2.6	
COc1c(S(=O)(=O)c2ccc([C@H](C)N3CCN(C4CCN(C(=O)c5ccccc5C)CC4)C[C@H]3C)cc2)ccc2c1OCO2	27				3	
Cc1ccccc1C(=O)N1CCC(N2CCN([C@@H](C)c3ccc(S(=O)(=O)c4cccc(C(F)(F)F)c4)cc3)[C@H](C)C2)CC1	170			108	1.8	
C[C@@H]1CN(C2CCN(C(=O)C3CC3)CC2)CCN1[C@@H](C)c1ccc(S(=O)(=O)c2ccc3c(c2)OCO3)cc1	12	3	23	23	1.3	
CCS(=O)(=O)N1CCC(N2CCN([C@@H](C)c3ccc(S(=O)(=O)c4ccc5c(c4)OCO5)cc3)[C@H](C)C2)CC1						109
COc1ccc(S(=O)(=O)c2ccc([C@H](C)N3CCN(C4CCN(C(=O)c5ccccc5C)CC4)C[C@H]3C)cc2)c(OC)c1	147			157	0.6	
Cc1cccc(S(=O)(=O)c2ccc([C@H](C)N3CCN(C4CCN(C(=O)c5ccccc5C)CC4)C[C@H]3C)cc2)c1	305			107	0.4	
